Key:
SW480 [1] = experiment: Cytotoxicity against human SW480 cells after 48 hrs by MTS assay; assay type: functional, cell-based; details: SW480, 48 h
Procedure, shortened: (§1)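 Lines obtained from ATCC, grown in RPMI-1640 or DMEM with 10% FBS at 37 °C, 5% CO2. Adherent cells seeded at 1 × 10^5 cells/mL and allowed to attach 12 h; suspension cells seeded just before dosing. Range of concentrations tested in triplicate for 48 h. MTS then added for 4 h at 37 °C, cells lysed in 20% SDS-50% DMF, OD read at 490 nm. IC50 by Reed and Muench method.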

MCF7 = experiment: Cytotoxicity against human MCF7 cells after 48 hrs by MTS assay; assay type: functional, cell-based; details: MCF7, 48 h; procedure, shortened: as §1
A549 = experiment: Cytotoxicity against human A549 cells after 48 hrs by MTS assay; assay type: functional, cell-based; details: A549, 48 h; procedure, shortened: as §1
SMMC-7721 = experiment: Cytotoxicity against human SMMC7721 cells after 48 hrs by MTS assay; assay type: functional, cell-based; details: SMMC-7721, 48 h; procedure, shortened: as §1
HL-60 = experiment: Cytotoxicity against human HL60 cells after 48 hrs by MTS assay; assay type: functional, cell-based; details: HL-60, 48 h; procedure, shortened: as §1
SW480 [2] = experiment: Potency index, ratio of cisplatin IC50 to compound IC50 for human SW480 cells; assay type: functional
RAW264.7 = experiment: Inhibition of LPS-stimulated NO production in mouse RAW264.7 cells after 18 hrs by Griess assay; assay type: functional, cell-based; details: RAW264.7, 18 h
Procedure, shortened: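 RAW264.7 macrophages, 2 × 10^5 cells/well in RPMI 1640 with 10% FBS, preincubated 24 h. Serial dilutions up to 25 μM (DMSO stock diluted in medium) given with 1 μg/mL LPS for 18 h. Supernatant mixed 1:1 with Griess reagent, in triplicate, 5 min; absorbance at 570 nm. Parallel MTS viability check under the same 18 h conditions.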

SMILES	IC50 (SW480 [1]) [µM]	IC50 (MCF7) [µM]	IC50 (A549) [µM]	IC50 (SMMC-7721) [µM]	IC50 (HL-60) [µM]	Ratio IC50 (SW480 [2])	IC50 (RAW264.7) [µM]
C=C1[C@@H]2CC[C@@H]3[C@](C2)(C(=O)O[C@H]2CCC(C)(C)[C@H]4[C@H](O)OC[C@@]243)[C@@H]1O	> 40	> 40	> 40	> 40	> 40		
C=C1C(=O)[C@]23C[C@H]1CC[C@H]2[C@@]12CO[C@@H](O)[C@@H]1C(C)(C)CC[C@@H]2OC3=O	1	2.6	3.2	3.5	2.8	15	2.2
C=C1[C@H]2C[C@@]3(C(=O)O[C@H]4CCC(C)(C)[C@H]5[C@H](O)OC[C@@]45[C@@H]3[C@@H]3O[C@@H]32)[C@@H]1O	> 40	> 40	> 40	> 40	> 40		
C=C1[C@@H]2C=C[C@@H]3[C@](C2)(C(=O)O[C@H]2CCC(C)(C)[C@H]4[C@H](O)OC[C@@]243)[C@@H]1O	> 40	> 40	> 40	> 40	> 40		
C=C1[C@@H](O)[C@]23C[C@@]1(O)C[C@@H](O)[C@H]2[C@]12CO[C@@H]4OC[C@](C)(CC[C@@H]1OC3=O)[C@@H]42	> 40	> 40	> 40	> 40	> 40		
CC1(C)[C@H](O)C[C@@H]2OC(=O)[C@@]34C[C@@H](C[C@@H](O)[C@H]3[C@]23CO[C@@H](O)[C@H]13)[C@](C)(O)C4=O	> 40	> 40	> 40	> 40	> 40		
C=C1C(=O)[C@]23C[C@H]1CC[C@H]2[C@@]12CO[C@@H](O)[C@@H]1C(C)(C)[C@@H](O)C[C@@H]2OC3=O [ENEMIN]	> 40	> 40	> 40	> 40	> 40		
C=C1C(=O)[C@]23C[C@H]1C[C@H](O)[C@H]2[C@@]12CO[C@@H](O)[C@@H]1C(C)(C)CC[C@@H]2OC3=O [EPINODOSIN]	> 40	> 40	> 40	> 40	> 40		
C=C1C(=O)[C@]23C[C@H]1C[C@@H](O)[C@H]2[C@@]12CO[C@@H](O)[C@@H]1C(C)(C)CC[C@@H]2OC3=O [NODOSIN]	12.1	23.5	> 40	27	15		18.4
CC(=O)O[C@H]1C(=O)[C@@]2(C)[C@H]([C@H](OC(=O)c3ccccc3)[C@]3(O)C[C@H](OC(=O)[C@H](O)[C@@H](NC(=O)c4ccccc4)c4ccccc4)C(C)=C1C3(C)C)[C@]1(OC(C)=O)CO[C@@H]1C[C@@H]2O [PACLITAXEL]	< 0.008	< 0.008	< 0.008	< 0.008	< 0.008		
C=C1C(=O)[C@]23C[C@H]1C[C@@H](O)[C@H]2[C@]12CO[C@@H]4OC[C@](C)(CC[C@@H]1OC3=O)[C@@H]42 [SCULPONEATIN A]	3.5	15	17.1	15.2	12.7		9.1
C=C1[C@@H]2C[C@@H](O)[C@@H]3[C@](C2)(C(=O)O[C@H]2CC[C@@]4(C)CO[C@H]5OC[C@]23[C@H]54)[C@@H]1O [SCULPONEATIN B]	> 40	> 40	> 40	> 40	> 40		

— ChEMBL document CHEMBL3091410, “Enmein-type 6,7-seco-ent-kauranoids from Isodon sculponeatus” (J Nat Prod, 2013)
